Experimental data published in ChEMBL document CHEMBL4138082 (Eur J Med Chem, 2017).

Assays:
[1] = test system: HepG2; experiment: Antiproliferative activity against human HepG2 cells after 72 hrs by MTT assay; type: functional, cell-based; details: HepG2, 72 h
Summary of the method: (§1)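 MTT assay. Cells were seeded and grown 24 h at 37 °C in 5% CO2, then exposed to compound or left untreated for 72 h. MTT (5 mg/mL stock) was added for 4 h and the formazan dissolved in DMSO. OD was read at 570 nm. IC50 is the concentration giving 50% growth inhibition, reported as mean ± SD of three independent experiments. Vehicle reference was 0.1% DMSO.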

[2] = test system: HT-29; experiment: Antiproliferative activity against human HT-29 cells after 72 hrs by MTT assay; type: functional, cell-based; details: HT-29, 72 h; summary of the method: as §1
[3] = test system: L02; experiment: Cytotoxicity against human L02 cells assessed as reduction in cell viability after 72 hrs by MTT assay; type: cell-based; details: L02, 72 h; summary of the method: as §1
[4] = test system: PC-3; experiment: Antiproliferative activity against human PC3 cells after 72 hrs by MTT assay; type: functional, cell-based; details: PC-3, 72 h; summary of the method: as §1
[5] = Selectivity index, ratio of IC50 for human L02 cells to IC50 for human HepG2 cells; type: toxicity; details: L02 cells and HepG2 cells, read-out: Ratio IC50
Summary of the method: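 MTT assay: cells grown 24 h at 37 °C, 5% CO2, then exposed 72 h; MTT (5 mg/mL) added for 4 h, formazan dissolved in DMSO, OD read at 570 nm. Vehicle 0.1% DMSO. Three independent experiments.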

[6] = Drug metabolism in human HepG2 cells assessed as NO release by measuring nitrite formation at 100 uM after 1 hr by Griess assay; type: ADME, cell-based; details: hepg2, 1 h
Summary of the method: (§2)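 HepG-2 or L-02 cells were exposed to 100 µM of each compound for 60 min and then harvested. Lysates were mixed with Griess reagent for 10 min at 37 °C and absorbance was read at 550 nm. NO release is expressed as nitrite, reported as mean ± SD of three independent experiments.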

[7] = Drug metabolism in human L02 cells assessed as NO release by measuring nitrite formation at 100 uM after 1 hr by Griess assay; type: ADME, cell-based; details: l02, 1 h; summary of the method: as §2

Row | Structure (SMILES) | IC50 [1] [nM] | IC50 [2] [nM] | IC50 [3] [nM] | IC50 [4] [nM] | selectivity ratio [5] | Drug metabolism [6] [µM] | Drug metabolism [7] [µM]
1 | O=C(O)CCCC(=O)OCCCOc1no[n+]([O-])c1S(=O)(=O)c1ccccc1 | > 10000 | > 10000 | 35000 | 3300 |  |  | 
2 | C[C@H]1CCC/C=C/[C@@H]2C[C@H](O)C[C@H]2[C@H](OC(=O)c2ccccc2C(=O)OCCOc2no[n+]([O-])c2S(=O)(=O)c2ccccc2)/C=C/C(=O)O1 | 820 | 400 | 5700 | 110 | 7 |  | 
3 | C[C@H]1CCC/C=C/[C@@H]2C[C@H](O)C[C@H]2[C@H](OC(=O)CCC(=O)OCCOc2no[n+]([O-])c2S(=O)(=O)c2ccccc2)/C=C/C(=O)O1 | 510 | 230 | 5000 | 120 | 10 |  | 
4 | C[C@H]1CCC/C=C/[C@@H]2C[C@H](OC(=O)c3ccccc3C(=O)OCCCOc3no[n+]([O-])c3S(=O)(=O)c3ccccc3)C[C@H]2[C@H](OC(=O)c2ccccc2C(=O)OCCCOc2no[n+]([O-])c2S(=O)(=O)c2ccccc2)/C=C/C(=O)O1 | 4000 | 4400 | 9800 | 1300 | 2 |  | 
5 | C[C@H]1CCC/C=C/[C@@H]2C[C@H](O)C[C@H]2[C@H](OC(=O)CCCC(=O)OCCOc2no[n+]([O-])c2S(=O)(=O)c2ccccc2)/C=C/C(=O)O1 | 410 | 280 | 5100 | 46 | 12 | 68.5 | 13.9
6 | C[C@H]1CCC/C=C/[C@@H]2C[C@H](O)C[C@H]2[C@H](OC(=O)CCC(=O)OCCCOc2no[n+]([O-])c2S(=O)(=O)c2ccccc2)/C=C/C(=O)O1 | 730 | 790 | 6900 | 250 | 9 |  | 
7 | C[C@H]1CCC/C=C/[C@@H]2C[C@H](O)C[C@H]2[C@H](O)/C=C/C(=O)O1 [BREFELDIN A] | 350 | 160 | < 0.4 | 68 |  |  | 
8 | O=C(O)c1ccccc1C(=O)OCCCOc1no[n+]([O-])c1S(=O)(=O)c1ccccc1 | > 10000 | > 10000 | 40000 | 4900 |  |  | 
9 | C[C@H]1CCC/C=C/[C@@H]2C[C@H](OC(=O)CCC(=O)O)C[C@H]2[C@H](O)/C=C/C(=O)O1 | 1600 | 6300 | 9500 | 1600 | 6 |  | 
10 | O=C(O)CCC(=O)OCCCOc1no[n+]([O-])c1S(=O)(=O)c1ccccc1 | 6400 | > 10000 | 29000 | > 10000 | 5 |  | 
11 | C[C@H]1CCC/C=C/[C@@H]2C[C@H](OC(=O)c3ccccc3C(=O)OCCCOc3no[n+]([O-])c3S(=O)(=O)c3ccccc3)C[C@H]2[C@H](O)/C=C/C(=O)O1 | 620 | 300 | 5400 | 95 | 9 |  | 
12 | C[C@H]1CCC/C=C/[C@@H]2C[C@H](OC(=O)CCC(=O)OCCOc3no[n+]([O-])c3S(=O)(=O)c3ccccc3)C[C@H]2[C@H](OC(=O)CCC(=O)OCCOc2no[n+]([O-])c2S(=O)(=O)c2ccccc2)/C=C/C(=O)O1 | 510 | 220 | 5900 | 56 | 12 | 98.4 | 19.5
13 | C[C@H]1CCC/C=C/[C@@H]2C[C@H](OC(=O)CCCC(=O)OCCCOc3no[n+]([O-])c3S(=O)(=O)c3ccccc3)C[C@H]2[C@H](OC(=O)CCCC(=O)OCCCOc2no[n+]([O-])c2S(=O)(=O)c2ccccc2)/C=C/C(=O)O1 | 380 | 620 | 5100 | 83 | 13 | 92.3 | 23.4
14 | O=C(O)c1ccccc1C(=O)OCCOc1no[n+]([O-])c1S(=O)(=O)c1ccccc1 | > 10000 | > 10000 | 37000 | 9900 |  |  | 
15 | C[C@H]1CCC/C=C/[C@@H]2C[C@H](O)C[C@H]2[C@H](OC(=O)CCCC(=O)OCCCOc2no[n+]([O-])c2S(=O)(=O)c2ccccc2)/C=C/C(=O)O1 | 1800 | 5700 | 6700 | 95 | 4 |  | 
16 | C[C@H]1CCC/C=C/[C@@H]2C[C@H](OC(=O)c3ccccc3C(=O)OCCOc3no[n+]([O-])c3S(=O)(=O)c3ccccc3)C[C@H]2[C@H](OC(=O)c2ccccc2C(=O)OCCOc2no[n+]([O-])c2S(=O)(=O)c2ccccc2)/C=C/C(=O)O1 | 550 | 230 | 6200 | 130 | 11 | 89.3 | 20.6
17 | C[C@H]1CCC/C=C/[C@@H]2C[C@H](OC(=O)CCC(=O)OCCCOc3no[n+]([O-])c3S(=O)(=O)c3ccccc3)C[C@H]2[C@H](O)/C=C/C(=O)O1 | 1300 | 910 | 7800 | 730 | 6 |  | 
18 | O=C(O)CCCC(=O)OCCOc1no[n+]([O-])c1S(=O)(=O)c1ccccc1 | 4000 | > 10000 | 32000 | 5100 | 8 |  | 
19 | C[C@H]1CCC/C=C/[C@@H]2C[C@H](OC(=O)CCC(=O)OCCCOc3no[n+]([O-])c3S(=O)(=O)c3ccccc3)C[C@H]2[C@H](OC(=O)CCC(=O)OCCCOc2no[n+]([O-])c2S(=O)(=O)c2ccccc2)/C=C/C(=O)O1 | 840 | 1200 | 7200 | 120 | 9 |  | 
20 | O=c1[nH]cc(F)c(=O)[nH]1 [FLUOROURACIL] |  | 4900 |  |  |  |  | 
21 | C[C@H]1CCC/C=C/[C@@H]2C[C@H](OC(=O)CCCC(=O)OCCCOc3no[n+]([O-])c3S(=O)(=O)c3ccccc3)C[C@H]2[C@H](O)/C=C/C(=O)O1 | 750 | 1600 | 6700 | 160 | 9 |  | 
22 | O=C(O)CCC(=O)OCCOc1no[n+]([O-])c1S(=O)(=O)c1ccccc1 | > 10000 | > 10000 | 36000 | 3800 |  |  | 
23 | C[C@H]1CCC/C=C/[C@@H]2C[C@H](OC(=O)c3ccccc3C(=O)OCCOc3no[n+]([O-])c3S(=O)(=O)c3ccccc3)C[C@H]2[C@H](O)/C=C/C(=O)O1 | 540 | 280 | 5900 | 64 | 11 |  | 
24 | C[C@H]1CCC/C=C/[C@@H]2C[C@H](OC(=O)CCC(=O)OCCOc3no[n+]([O-])c3S(=O)(=O)c3ccccc3)C[C@H]2[C@H](O)/C=C/C(=O)O1 | 910 | 460 | 5200 | 140 | 6 |  | 
25 | C[C@H]1CCC/C=C/[C@@H]2C[C@H](O)C[C@H]2[C@H](OC(=O)c2ccccc2C(=O)OCCCOc2no[n+]([O-])c2S(=O)(=O)c2ccccc2)/C=C/C(=O)O1 | 620 | 860 | 5900 | 150 | 10 |  | 
26 | C[C@H]1CCC/C=C/[C@@H]2C[C@H](OC(=O)CCCC(=O)OCCOc3no[n+]([O-])c3S(=O)(=O)c3ccccc3)C[C@H]2[C@H](O)/C=C/C(=O)O1 | 820 | 180 | 5100 | 59 | 6 | 65.2 | 14.6
